Test results taken from ChEMBL document CHEMBL4715745, “Synthesis and biological evaluation of novel FK228 analogues as potential isoform selective HDAC inhibitors” (Eur J Med Chem, 2016).
One block for each compound: values may come before it.

Tests used:
OVCAR-8 = experiment: Growth inhibition of human OVCAR-8 cells measured after 48 hrs by sulforhodamine B assay; format: functional
Procedure, shortened: (§1)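 Panel of 39 human cancer cell lines tested at the Japanese Foundation for Cancer Research. Five concentrations per compound, spanning 10⁻¹¹–10⁻⁷ M, 10⁻¹⁰–10⁻⁶ M or 10⁻⁸–10⁻⁴ M, were used to build dose-response curves. GI₅₀ is the concentration giving 50% growth inhibition relative to control.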

SF-268 = experiment: Growth inhibition of human SF-268 cells measured after 48 hrs by sulforhodamine B assay; format: functional; procedure, shortened: as §1
HCT-116 = experiment: Growth inhibition of human HCT-116 cells measured after 48 hrs by sulforhodamine B assay; format: functional; procedure, shortened: as §1
[1] = Growth inhibition of human BSY1 cells measured after 48 hrs by sulforhodamine B assay; format: functional; conditions: BSY-1; procedure, shortened: as §1
NCI-H23 = experiment: Growth inhibition of human NCI-H23 cells measured after 48 hrs by sulforhodamine B assay; format: functional; procedure, shortened: as §1
NCI-H522 = experiment: Growth inhibition of human NCI-H522 cells measured after 48 hrs by sulforhodamine B assay; format: functional; procedure, shortened: as §1
MDA-MB-231 = experiment: Growth inhibition of human MDA-MB-231 cells measured after 48 hrs by sulforhodamine B assay; format: functional; procedure, shortened: as §1
[2] = Growth inhibition of human HBC4 cells measured after 48 hrs by sulforhodamine B assay; format: functional; procedure, shortened: as §1
MKN-28 = experiment: Growth inhibition of human MKN-28 cells measured after 48 hrs by sulforhodamine B assay; format: functional; procedure, shortened: as §1
HCC 2998 = experiment: Growth inhibition of human HCC 2998 cells measured after 48 hrs by sulforhodamine B assay; format: functional; procedure, shortened: as §1
SNB-78 = experiment: Growth inhibition of human SNB-78 cells measured after 48 hrs by sulforhodamine B assay; format: functional; procedure, shortened: as §1
RXF 631 = experiment: Growth inhibition of human RXF 631 cells measured after 48 hrs by sulforhodamine B assay; format: functional; procedure, shortened: as §1
MKN-1 = experiment: Growth inhibition of human MKN-1 cells measured after 48 hrs by sulforhodamine B assay; format: functional; procedure, shortened: as §1
OVCAR-4 = experiment: Growth inhibition of human OVCAR-4 cells measured after 48 hrs by sulforhodamine B assay; format: functional; procedure, shortened: as §1
HCT-15 = experiment: Growth inhibition of human HCT-15 cells measured after 48 hrs by sulforhodamine B assay; format: functional; procedure, shortened: as §1
DU-145 = experiment: Growth inhibition of human DU-145 cells measured after 48 hrs by sulforhodamine B assay; format: functional; procedure, shortened: as §1
St-4 = experiment: Growth inhibition of human St-4 cells measured after 48 hrs by sulforhodamine B assay; format: functional; procedure, shortened: as §1
A549 = experiment: Growth inhibition of human A549 cells measured after 48 hrs by sulforhodamine B assay; format: functional; procedure, shortened: as §1
ACHN = experiment: Growth inhibition of human ACHN cells measured after 48 hrs by sulforhodamine B assay; format: functional; procedure, shortened: as §1
DMS-273 = experiment: Growth inhibition of human DMS-273 cells measured after 48 hrs by sulforhodamine B assay; format: functional; procedure, shortened: as §1
KM12 = experiment: Growth inhibition of human KM12 cells measured after 48 hrs by sulforhodamine B assay; format: functional; procedure, shortened: as §1
SK-OV-3 = experiment: Growth inhibition of human SK-OV-3 cells measured after 48 hrs by sulforhodamine B assay; format: functional; procedure, shortened: as §1
PC-3 = experiment: Growth inhibition of human PC-3 cells measured after 48 hrs by sulforhodamine B assay; format: functional; procedure, shortened: as §1
[3] = Selectivity index, ratio of IC50 for mouse HDAC6 expressed in 293T cells to IC50 for human HDAC1 expressed in 293T cells using Ac-KGLGK(Ac)-MCA as substrate incubated for 30 mins in presence of 0.1 mM DTT by fluorescence plate reader assay; conditions: 0.5 h
Procedure, shortened: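 Ratio of HDAC6 IC₅₀ to HDAC1 IC₅₀, taken as selectivity for class I HDAC1 over class II HDAC6. Both enzyme assays were run in the presence of 0.1 mM DTT.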

OVCAR-5 = experiment: Growth inhibition of human OVCAR-5 cells measured after 48 hrs by sulforhodamine B assay; format: functional; procedure, shortened: as §1
SNB-75 = experiment: Growth inhibition of human SNB-75 cells measured after 48 hrs by sulforhodamine B assay; format: functional; procedure, shortened: as §1
HT-29 = experiment: Growth inhibition of human HT-29 cells measured after 48 hrs by sulforhodamine B assay; format: functional; procedure, shortened: as §1
U-251 = experiment: Growth inhibition of human U-251 cells measured after 48 hrs by sulforhodamine B assay; format: functional; procedure, shortened: as §1
Histone deacetylase 1 = Histone deacetylase 1 (Homo sapiens, UniProt Q13547); experiment: Inhibition of human HDAC1 expressed in 293T cells using Ac-KGLGK(Ac)-MCA as substrate incubated for 30 mins in presence of 0.1 mM DTT by fluorescence plate reader assay; design: species or system HEK293T
SF-295 = experiment: Growth inhibition of human SF-295 cells measured after 48 hrs by sulforhodamine B assay; format: functional; procedure, shortened: as §1
OVCAR-3 = experiment: Growth inhibition of human OVCAR-3 cells measured after 48 hrs by sulforhodamine B assay; format: functional; procedure, shortened: as §1
[4] = Growth inhibition of human HBC5 cells measured after 48 hrs by sulforhodamine B assay; format: functional; procedure, shortened: as §1
MKN-7 = experiment: Growth inhibition of human MKN-7 cells measured after 48 hrs by sulforhodamine B assay; format: functional; procedure, shortened: as §1
LOX IMVI = experiment: Growth inhibition of human LOX IMVI cells measured after 48 hrs by sulforhodamine B assay; format: functional; procedure, shortened: as §1
NCI-H226 = experiment: Growth inhibition of human NCI-H226 cells measured after 48 hrs by sulforhodamine B assay; format: functional; procedure, shortened: as §1
[5] = biological target: T1, Protein deacetylase HDAC6 (Mus musculus, UniProt Q9Z2V5); experiment: Inhibition of mouse HDAC6 expressed in 293T cells using Ac-KGLGK(Ac)-MCA as substrate incubated for 30 mins in presence of 0.1 mM DTT by fluorescence plate reader assay; design: species or system HEK293T
T1 sequence (Q9Z2V5 whole entry): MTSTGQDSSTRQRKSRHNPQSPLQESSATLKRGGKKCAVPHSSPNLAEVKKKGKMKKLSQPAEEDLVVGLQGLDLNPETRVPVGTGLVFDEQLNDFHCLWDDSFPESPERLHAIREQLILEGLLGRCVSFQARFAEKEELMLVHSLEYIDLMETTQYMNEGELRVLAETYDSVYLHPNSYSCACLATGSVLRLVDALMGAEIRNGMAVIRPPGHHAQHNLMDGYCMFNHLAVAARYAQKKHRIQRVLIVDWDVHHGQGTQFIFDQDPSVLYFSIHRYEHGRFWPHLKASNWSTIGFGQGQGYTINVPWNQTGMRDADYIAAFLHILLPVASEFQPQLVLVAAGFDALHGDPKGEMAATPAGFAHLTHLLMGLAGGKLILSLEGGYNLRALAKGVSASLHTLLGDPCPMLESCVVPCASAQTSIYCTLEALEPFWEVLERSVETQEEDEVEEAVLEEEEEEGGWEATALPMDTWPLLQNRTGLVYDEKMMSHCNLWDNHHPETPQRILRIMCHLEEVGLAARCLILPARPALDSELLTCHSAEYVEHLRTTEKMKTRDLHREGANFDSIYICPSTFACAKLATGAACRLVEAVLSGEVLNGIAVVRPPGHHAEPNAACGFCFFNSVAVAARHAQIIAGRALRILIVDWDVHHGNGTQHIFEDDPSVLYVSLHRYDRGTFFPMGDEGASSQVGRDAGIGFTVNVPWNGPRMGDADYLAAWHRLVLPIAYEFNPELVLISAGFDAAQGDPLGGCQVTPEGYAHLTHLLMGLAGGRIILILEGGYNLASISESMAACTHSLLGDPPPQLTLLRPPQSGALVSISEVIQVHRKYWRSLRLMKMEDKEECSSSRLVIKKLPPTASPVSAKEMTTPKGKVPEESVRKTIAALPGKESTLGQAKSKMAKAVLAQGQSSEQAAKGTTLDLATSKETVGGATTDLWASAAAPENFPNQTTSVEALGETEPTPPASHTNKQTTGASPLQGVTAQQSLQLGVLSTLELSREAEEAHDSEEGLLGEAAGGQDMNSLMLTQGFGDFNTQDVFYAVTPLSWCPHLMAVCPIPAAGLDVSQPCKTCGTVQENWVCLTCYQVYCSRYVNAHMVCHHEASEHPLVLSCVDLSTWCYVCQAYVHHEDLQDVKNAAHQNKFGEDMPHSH
Procedure, shortened: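 HDAC enzyme assay run in the presence of 0.1 mM dithiothreitol (DTT); IC₅₀ determined.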

SF-539 = experiment: Growth inhibition of human SF-539 cells measured after 48 hrs by sulforhodamine B assay; format: functional; procedure, shortened: as §1
DMS-114 = experiment: Growth inhibition of human DMS-114 cells measured after 48 hrs by sulforhodamine B assay; format: functional; procedure, shortened: as §1
MCF7 = experiment: Growth inhibition of human MCF7 cells measured after 48 hrs by sulforhodamine B assay; format: functional; procedure, shortened: as §1
MKN-74 = experiment: Growth inhibition of human MKN-74 cells measured after 48 hrs by sulforhodamine B assay; format: functional; procedure, shortened: as §1
MKN-45 = experiment: Growth inhibition of human MKN-45 cells measured after 48 hrs by sulforhodamine B assay; format: functional; procedure, shortened: as §1
NCI-H460 = experiment: Growth inhibition of human NCI-H460 cells measured after 48 hrs by sulforhodamine B assay; format: functional; procedure, shortened: as §1

Chain of Histone deacetylase 1 (Q13547 whole entry): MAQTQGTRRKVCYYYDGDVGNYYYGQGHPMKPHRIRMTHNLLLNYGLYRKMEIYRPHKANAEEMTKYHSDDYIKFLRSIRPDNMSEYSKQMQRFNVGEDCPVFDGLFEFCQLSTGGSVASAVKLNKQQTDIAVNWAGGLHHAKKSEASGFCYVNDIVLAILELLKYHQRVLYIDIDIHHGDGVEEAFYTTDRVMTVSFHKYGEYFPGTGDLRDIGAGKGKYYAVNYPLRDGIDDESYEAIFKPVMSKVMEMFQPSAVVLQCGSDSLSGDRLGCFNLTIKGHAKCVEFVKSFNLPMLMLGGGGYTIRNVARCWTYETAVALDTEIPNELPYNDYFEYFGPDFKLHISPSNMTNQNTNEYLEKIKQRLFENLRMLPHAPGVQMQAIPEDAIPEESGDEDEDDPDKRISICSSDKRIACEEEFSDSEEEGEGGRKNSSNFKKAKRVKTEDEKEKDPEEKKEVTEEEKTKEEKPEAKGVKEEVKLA

GI50 (OVCAR-8): 54 nM | GI50 (HCT-116): 26 nM | GI50 (NCI-H23): 130 nM | GI50 (NCI-H522): 10 nM | GI50 (MDA-MB-231): 53 nM | GI50 (MKN-28): 1400 nM | GI50 (HCC 2998): 32 nM | GI50 (MKN-1): 73 nM | GI50 (OVCAR-4): 270 nM | GI50 (HCT-15): 20000 nM | GI50 (DU-145): 39 nM | GI50 (A549): 52 nM | GI50 (ACHN): 460 nM | GI50 (SK-OV-3): 63 nM | GI50 (PC-3): 170 nM | GI50 (OVCAR-5): 49 nM | GI50 (HT-29): 42 nM | GI50 (U-251): 120 nM | IC50 (Histone deacetylase 1): 4.7 nM | GI50 (OVCAR-3): 64 nM | GI50 (MKN-7): 380 nM | GI50 (NCI-H226): 410 nM | IC50 [5]: 859 nM | GI50 (MCF7): 190 nM | GI50 (MKN-74): 100 nM | GI50 (MKN-45): 1900 nM | GI50 (NCI-H460): 56 nM
SMILES: C/C=C1\NC(=O)[C@H]2CSSCC/C=C/[C@H](CC(=O)N[C@H](C(C)C)C(=O)N2)OC(=O)CNC1=O
GI50 (SF-268): 110 nM | GI50 [1]: 200 nM | GI50 [2]: 170 nM | GI50 (SNB-78): 10 nM | GI50 (RXF 631): 230 nM | GI50 (St-4): 1100 nM | GI50 (DMS-273): 230 nM | GI50 (KM12): 45 nM | Ratio IC50 [3]: 182 | GI50 (SNB-75): 10 nM | GI50 (SF-295): 280 nM | GI50 [4]: 630 nM | GI50 (LOX IMVI): 25 nM | GI50 (SF-539): 10 nM | GI50 (DMS-114): 43 nM

SMILES: CC(C)[C@H]1NC(=O)C[C@H]2/C=C/CCSSC[C@@H](NC1=O)C(=O)N[C@@H](C)C(=O)NCC(=O)O2
GI50 (OVCAR-8): 31000 nM | GI50 (SF-268): 17000 nM | GI50 (HCT-116): 11000 nM | GI50 [1]: 27000 nM | GI50 (NCI-H23): 27000 nM | GI50 (NCI-H522): 1700 nM | GI50 (MDA-MB-231): 16000 nM | GI50 [2]: 17000 nM | GI50 (MKN-28): 24000 nM | GI50 (HCC 2998): 13000 nM | GI50 (SNB-78): 13000 nM | GI50 (RXF 631): 100000 nM | GI50 (MKN-1): 14000 nM | GI50 (OVCAR-4): 22000 nM | GI50 (HCT-15): 100000 nM | GI50 (DU-145): 15000 nM | GI50 (St-4): 62000 nM | GI50 (A549): 18000 nM | GI50 (ACHN): 100000 nM | GI50 (DMS-273): 47000 nM | GI50 (KM12): 15000 nM | GI50 (SK-OV-3): 16000 nM | GI50 (PC-3): 13000 nM | Ratio IC50 [3]: 6 | GI50 (OVCAR-5): 15000 nM | GI50 (SNB-75): 14000 nM | GI50 (HT-29): 12000 nM | GI50 (U-251): 17000 nM | IC50 (Histone deacetylase 1): 184 nM | GI50 (SF-295): 51000 nM | GI50 (OVCAR-3): 16000 nM | GI50 [4]: 21000 nM | GI50 (MKN-7): 43000 nM | GI50 (LOX IMVI): 4500 nM | GI50 (NCI-H226): 21000 nM | IC50 [5]: 1020 nM | GI50 (SF-539): 15000 nM | GI50 (DMS-114): 15000 nM | GI50 (MCF7): 17000 nM | GI50 (MKN-74): 18000 nM | GI50 (MKN-45): 100000 nM | GI50 (NCI-H460): 43000 nM
